From ChEMBL document CHEMBL1138075 (Bioorg Med Chem Lett, 2006)
One block for each molecule: values may come before it. Calls of active or inactive are those of the source. No cut-off for these calls is given here. Square brackets hold non-standard residues; d marks the D form. Peptide text beside a SMILES is read from it. Thz = O=C(O)[C@@H]1CSCN1

Experiments:
Glutamate NMDA receptor = test: (§1) Displacement of L[3H]glutamate from GluR in rat brain synaptic membrane; type: cell membranes
Outline: (§2)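 Competitive radioligand binding to glutamate receptors: displacement of L-[³H]glutamate from rat brain synaptic membranes, with test concentrations up to 100 μM.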

[1] = biological target: T1, Glutamate NMDA receptor (Rattus norvegicus) (UniProt P35439+Q00959+Q00960+Q00961+Q62645+Q8VHN2+Q9R1M7); test: Displacement of L[3H]glutamate from GluR in rat brain synaptic membrane up to 100 uM; type: cell membranes; outline: as §2
[2] = biological target: T1, Glutamate NMDA receptor (Rattus norvegicus); test: Protection of rat hippocampal neurons from NMDA excitotoxicity; type: functional, tissue-based; settings: Hippocampus
Outline: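 Neuronal death was induced in cultured rat hippocampal neurons by exposure to NMDA (100 µM), and neuronal survival was scored with test agent present.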

[3] = biological target: T1, Glutamate NMDA receptor (Rattus norvegicus); test: Binding affinity to GluR in rat brain synaptic membranes at 100 uM
Hippocampal neurone = test: Protection of rat hippocampal neurons from oxygen-glucose deprivation; type: functional, tissue-based; settings: Hippocampus
Outline: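 Cultured rat hippocampal neurons were subjected to oxygen-glucose deprivation injury, and neuronal survival was assessed with test agent present.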

[4] = biological target: T1, Glutamate NMDA receptor (Rattus norvegicus); test: as §1; type: cell membranes; outline: as §2

SMILES: CC1(C)CC[C@H](C(=O)N[C@@H](CCC(=O)O)C(=O)O)N1C(=O)CN
Ki (Glutamate NMDA receptor): 0.33 µM

SMILES: NCC(=O)N1CCC[C@]12CCN([C@@H](CCC(=O)O)C(=O)O)C2=O
Activity [1]: inactive

SMILES: NCC(=O)N1CSC[C@H]1C(=O)N[C@@H](CCC(=O)O)C(=O)O (H-Gly-[Thz]-Glu-OH)
Activity [4]: inactive

SMILES: CC1(C)SC[C@@H](C(=O)N[C@@H](CCC(=O)O)C(=O)O)N1C(=O)CN
Activity [4]: inactive

Now from value to molecule, other results behind:

Ki (Glutamate NMDA receptor): 3.79 µM
SMILES: CC1(C)CC[C@@H](C(=O)N[C@@H](CCC(=O)O)C(=O)O)N1C(=O)CN

Activity [3]: inactive
SMILES: NCC(=O)N1CCC[C@H]1C(=O)N[C@H](CCC(=O)O)C(=O)O
Activity [2]: Active | Activity (Hippocampal neurone): Active

Activity [1]: inactive
SMILES: CCC[C@@]1(C(=O)N[C@@H](CCC(=O)O)C(=O)O)CCCN1C(=O)CN

Ki (Glutamate NMDA receptor): 31.2 µM
SMILES: C[C@@]1(C(=O)N[C@@H](CCC(=O)O)C(=O)O)CCCN1C(=O)CN (stereo in doubt; 1) [TROFINETIDE]

Activity [3]: inactive
SMILES: NCC(=O)N1CCC[C@@H]1C(=O)N[C@@H](CCC(=O)O)C(=O)O
Activity [2]: Active | Activity (Hippocampal neurone): Active
